Data reported in PMC3264876 (Pharmaceutical Research, 2011).

Assay: Nonsink release testing in MFDS
Format: physicochemical
In short: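 Nanoparticle or bulk crystalline suspensions (nanoparticles at about 6 mg/mL solids, various drug loadings) diluted to 40 μgA/mL in MFDS. MFDS: 7.3 mM NaTC, 1.4 mM POPC, phosphate/NaCl, pH 6.5, 290 mOsm. Stirred at 60 rpm. Duplicate aliquots per time point spun through 100-kDa MWCO filters, 12,000 rpm, 5 min. Free drug is dissolved plus micellar; split estimated from micelle partition coefficient and micelle volume fraction.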

Cc1ccc(-c2cc(C(F)(F)F)nn2-c2ccc(S(N)(=O)=O)cc2)cc1 [celecoxib]
equilibrium partition coefficient into bile-salt micelles (MFDS): approximately 1,000 | maximum concentration in MFDS (dissolved plus in bile-salt micelles) (MFDS pH 6.5, dose 40 μgA/mL): 16 µg/mL | time to reach maximum concentration in MFDS (MFDS, 40 μgA/mL): at least 1 h | concentration of celecoxib in bile-salt micelles (MFDS, equilibrium): about 13.5 μg/mL | dissolved celecoxib concentration at equilibrium (MFDS, from micelle partition coefficient and 0.5% micelle volume): approximately 2.5 μg/mL
